Results from ChEMBL document CHEMBL4425094, “Novel Benzo[a]quinolizidine Analogs Induce Cancer Cell Death through Paraptosis and Apoptosis” (J Med Chem, 2016).
The source made the active and inactive calls. The rule behind the calls is not given here.

Experiments:
[1] = test system: PC-3; test: Induction of cell cycle arrest in human PC3 cells assessed as accumulation in S phase at 1 uM after 24 hrs by […]propidium iodide based flow cytometric analysis (reference value: 21 to 31.6 %); assay type: functional
[2] = test system: PC-3; test: Induction of cell cycle arrest in human PC3 cells assessed as accumulation in G2 phase at 2 uM after 24 hrs by […]propidium iodide based flow cytometric analysis (reference value: 16.3 to 25 %); assay type: functional
[3] = test system: PC-3; test: Induction of apoptosis in human PC3 cells assessed as viable cells at 1 uM after 24 hrs by Annexin V-FITC/propidium iodide based flow cytometric analysis (reference value: 95.4 %); assay type: functional; details: PC-3, 24 h, read-out: Activity
In short: (§1)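 PC3 cells exposed to 0.5, 1 or 2 μM for 24 h, then stained with Annexin V-FITC and PI and analyzed by FACSCalibur flow cytometry. Populations assigned as necrotic (Annexin V−/PI+), late apoptotic (double positive), normal (Annexin V−/PI−) and early apoptotic (Annexin V+/PI−). DMSO vehicle control.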

[4] = test system: PC-3; test: Induction of apoptosis in human PC3 cells assessed as early apoptotic cells at 2 uM after 24 hrs by Annexin V-FITC/propidium iodide based flow cytometric analysis (reference value: 2.3 %); assay type: functional; in short: as §1
[5] = test system: PC-3; test: Induction of cytoplasmic vacuolation in human PC3 cells assessed as increase in size and number of vacuoles at 1 uM by phase-contrast microscopic analysis; assay type: functional, cell-based; details: TDE = time-dependent effect
In short: (§2)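 PC3 cells in RPMI 1640 with 10% FBS at 37 °C, 5% CO2, treated with 1 μM agent for 0−24 h; DMSO vehicle control. Vacuole appearance, size and number followed over time by phase-contrast microscopy at constant magnification.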

[6] = test system: PC-3; test: Induction of cytoplasmic vacuolation in human PC3 cells at 1 uM after 24 hrs by phase-contrast microscopic analysis; assay type: functional, cell-based; in short: as §2
[7] = test system: PC-3; test: Induction of ER stress in human PC3 cells assessed as formation of vacuoles after 8 to 24 hrs […]; assay type: functional, cell-based
[8] = test system: PC-3; test: Induction of ER stress in human PC3 cells assessed as upregulation of CHOP after 24 hrs by Western blot analysis; assay type: functional, cell-based
In short: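 PC3 cells in RPMI 1640 with 10% FBS, treated with compound for timed intervals. DMSO vehicle control. Lysis in RIPA buffer, 40 μg protein per lane on SDS-PAGE, transfer to nitrocellulose. Primary antibodies overnight at 4 °C, HRP-secondary 45 min, ECL detection. GAPDH or β-actin used as loading control.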

[9] = test system: PC-3; test: Cytotoxicity in human PC3 cells assessed as reduction in cell viability after 24 hrs in presence of AcT-D by MTT assay; assay type: functional, cell-based
In short: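 PC3 cells pretreated with 10 μM actinomycin D or 5 μM cycloheximide, then treated with compound for 24 h. Viability by MTT at 570 nm. Vacuolation imaged by phase-contrast microscopy.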

[10] = test system: PC-3; test: Induction of vacuolization in human PC3 cells in presence of CHX after 24 hrs by phase-contrast microscopic analysis; assay type: functional, cell-based
In short: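 PC3 cells pretreated with 10 μM actinomycin D or 5 μM cycloheximide, then treated with agent for 24 h. Vacuolization imaged by phase-contrast microscopy; viability by MTT.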

[11] = test system: PC-3; test: Cytotoxicity against human PC3 cells assessed as reduction in cell viability at 1 uM after 24 hrs in presence of […] inhibitor E-64d by MTT assay; assay type: functional, cell-based
In short: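 PC3 cells pretreated with autophagy inhibitor 3-MA or E64d, then given 1 μM compound for 24 h. Viability measured by MTT (4 h, 570 nm). Morphology checked by phase-contrast microscopy.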

[12] = test system: PC-3M; test: Antitumor activity against human PC3M-lluc-C6 cells xenografted in athymic Balb/c mouse assessed as tumor weight at 15 mg/kg, ip administered every 2 days for 18 days (reference value: 0.71 +/- 0.06 g); assay type: functional
[13] = test system: PC-3M; test: Antiproliferation activity against human PC3M-lluc-C6 cells xenografted in athymic Balb/c mouse assessed as decrease in cell viability at 15 mg/kg, ip administered every 2 days for 18 days by H and E staining based microscopic analysis; assay type: functional, organism-based
In short: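 Male BALB/c-nu mice, 6 weeks old, each given 5 × 10^6 PC3M-luc-C6 cells subcutaneously in the right anterior flank. At ~0.1 cm3 tumor, groups of n = 5 received 15 mg/kg i.p. every 2 days. Docetaxel 15 mg/kg was the positive control. Tumor tissue stained with H&E or anti-Ki67 (1:500) overnight at 4 °C, HRP/DAB, hematoxylin counterstain, examined by microscopy.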

[14] = test system: PC-3; test: Induction of autophagy in human PC3 cells transfected with mRFP-GFP-LC3 assessed as pervacuolar distribution of LC3 at 1 uM after 8 hrs by fluorescence microscopic analysis; assay type: functional, cell-based
In short: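 PC3 cells transfected with an mRFP-GFP-LC3 reporter plasmid, then treated 8 h with 1 μM test agent or 0.5 μM rapamycin (autophagy inducer). Imaged by confocal fluorescence microscopy: yellow puncta (overlapping red/green) scored as autophagosomes, red-only puncta as autolysosomes, since GFP is quenched in acidic lysosomes.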

[15] = test system: PC-3M; test: Induction of paraptosis in human PC3M-lluc-C6 cells xenografted in athymic Balb/c mouse at 15 mg/kg, ip administered every 2 days for 18 days by H and E staining based method; assay type: functional, organism-based
In short: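 Subcutaneous PC3M-luc-C6 xenografts (5 × 10^6 cells) were grown in 6-week male athymic BALB/c-nu mice. Groups of n = 5 received 15 mg/kg i.p. every 2 days from ~0.1 cm3 tumor volume, with a vehicle group. Excised tumor tissue was examined by H&E staining for vacuoles.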

For `Cc1cc(C)cc(COc2cc3c(cc2OCc2cc(C)cc(C)c2)[C@@H]2C[C@H](O)C[C@@H](C)N2CC3)c1` (racemic), the Activity [1] was 10.1 - 20.4%, the Activity [2] was 10.8 - 12.3% and the viability at 1 µM [3] was 90%. The Activity [4] was 20.5%, the Activity [5] was “Tde” and the Activity [6] was “Active”. The Activity [7] was “Active”, the Activity [8] was “Active” and the Activity [9] was “inactive”. The Activity [10] was “inactive”, the Activity [11] was “inactive” and the Activity [12] was 0.42 g. For the same molecule, the Activity [13] was “Active”, the Activity [14] was “Active” and the Activity [15] was “Active”.
